inhibition, ED50 and -Log KB data for 18 compounds are collected here from ChEMBL document CHEMBL1125286, “Zatosetron, a potent, selective, and long-acting 5HT3 receptor antagonist: synthesis and structure-activity relationships” (J Med Chem, 1992).

The term inhibition denotes the change of the read-out against control, counted positive when it falls. Usually ED50 stands for the dose that gives a 50% effect, or the effect in half of the subjects. Low readings indicate greater potency, high ones weaker potency.

The target of experiment [1] is T1, Serotonin 3 (5-HT3) receptor (Rattus norvegicus) (UniProt P35563+Q9JJ16). Briefly: 5-hydroxytryptamine 3 receptor antagonistic activity was measured by the inhibition of 5H+ T-induced bradycardia after iv administration of 1000 ug/kg dose in urethane-anesthetized rats. In kind it is functional, organism-based. Summed up:
(§1)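 Urethane-anesthetized rats. First 5HT challenge 30 μg/kg iv gives a transient bradycardia. Once heart rate is back at steady state (≤5 min), test compound or saline goes in via the femoral vein. 5HT 30 μg/kg iv is repeated 15 min later. % inhibition is the difference between first and second bradycardia at peak, each animal its own control. Means ± SEM, groups of 3–16 rats.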

The target of experiment [2] is T1, Serotonin 3 (5-HT3) receptor (Rattus norvegicus). Briefly: 5-hydroxytryptamine 3 receptor antagonistic activity was measured by the inhibition of 5H+ T-induced bradycardia after iv administration of 3 ug/kg dose in urethane-anesthetized rats. The class given is functional, organism-based. In a few lines:
(§2)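 Urethane-anesthetized rats; antagonist or saline given iv via femoral vein after heart rate settled (≤5 min) from an initial 5HT challenge (30 µg/kg iv). 5HT was given again 15 min later. Peak bradycardia measured, each rat its own control; % inhibition = difference between first and second responses. Groups of 3–16 rats, means ± SEM.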

Experiment [3] shares this target. The experiment is described as follows: Compound was tested for the inhibition of 5-HT-induced bradycardia after intravenous administration of 0.3 ug/kg dose in urethane-anesthetized rats. In kind it is functional, organism-based. Summed up: as §2
For experiment [4] the target is unchanged. Briefly: Compound was tested for the inhibition of 5-HT-induced bradycardia after intravenous administration of 1 ug/kg dose in urethane-anesthetized rats. In kind it is functional, organism-based. Summed up: as §2
The target is the same in experiment [5]. Briefly: Compound was tested for the inhibition of 5-HT-induced bradycardia after peroral administration of 0.03 mg/kg dose in urethane-anesthetized rats at 1 hour. The class given is functional, organism-based. Set-up: dose 0.03 mg/kg. In a few lines: (§3)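 Duration study: antagonist or vehicle gavaged to conscious fasted rats (5 mL/kg). Rats were urethane-anesthetized and surgically prepared, then challenged with 5HT 0.03 mg/kg iv at the stated time after dosing. Vehicle-treated rats served as controls. Peak inhibition of bradycardia recorded in groups of 3–11, means ± SEM.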

Experiment [6] has the same target. The experiment is described as follows: Compound was tested for the inhibition of 5-HT-induced bradycardia after peroral administration of 0.03 mg/kg dose in urethane-anesthetized rats at 16 hour. The class given is functional, organism-based. Also on record: dose 0.03 mg/kg. Summed up: as §3
The target is the same in experiment [7]. Briefly: Compound was tested for the inhibition of 5-HT-induced bradycardia after peroral administration of 0.03 mg/kg dose in urethane-anesthetized rats at 3 hour. In kind it is functional, organism-based. Also on record: dose 0.03 mg/kg. In a few lines: as §3
The target is the same in experiment [8]. Briefly: Compound was tested for the inhibition of 5-HT-induced bradycardia after peroral administration of 0.03 mg/kg dose in urethane-anesthetized rats at 6 hour. The class given is functional, organism-based. Set-up: dose 0.03 mg/kg. Summed up:
as §3

Experiment [9] has the same target. The experiment is described as follows: Compound was tested for the inhibition of 5-HT-induced bradycardia after peroral administration of 10 ug/kg dose in urethane-anesthetized rats. In kind it is functional, organism-based. In a few lines: (§4)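 Fasted rats gavaged (5 mL/kg) with antagonist or vehicle (distilled water). Urethane anesthesia and surgical preparation followed, 15–20 min before 5HT challenge. 5HT 30 µg/kg iv given 1 h after dosing, with vehicle-treated rats as controls. Peak % inhibition of bradycardia in groups of 3–11, means ± SEM.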

For experiment [10] the target is unchanged. Briefly: Compound was tested for the inhibition of 5-HT-induced bradycardia after peroral administration of 3 ug/kg dose in urethane-anesthetized rats. In kind it is functional, organism-based. In a few lines:
as §4

For experiment [11] the target is unchanged. Briefly: Compound was tested for the inhibition of 5-HT-induced bradycardia after peroral administration of 30 ug/kg dose in urethane-anesthetized rats. The class given is functional, organism-based. In a few lines: as §4
Experiment [12] has the same target. Briefly: Inhibition of 5-HT-induced bradycardia by 5-hydroxytryptamine 3+. The class given is functional.
For experiment [13] the target is unchanged. Briefly: Compound was tested for the inhibition of 5-HT-induced bradycardia after peroral administration of 0.03 mg/kg dose in urethane-anesthetized rats at 0.05 hour. Set-up: dose 0.03 mg/kg. The conditions noted are these: in the assay text read “0.5 hour” for “0.05 hour”. In kind it is functional, organism-based. Summed up:
as §3

Experiment [14] concerns Serotonin 3 receptor (Cavia porcellus). The experiment is described as follows: In vitro binding affinity was measured for 5-hydroxytryptamine 3 receptor in the guinea pig ileum.
In experiment [15] the target is T1, Serotonin 3 (5-HT3) receptor (Rattus norvegicus). The experiment is described as follows: Compound was tested for the inhibition of 5-HT-induced bradycardia after peroral administration in urethane-anesthetized rats.
Experiment [16] has the same target. The experiment is described as follows: 5-hydroxytryptamine 3 receptor antagonistic activity measured by inhibition of 5-HT-induced bradycardia (iv administration 10 ug/kg dose in urethane-anesthetized rats). The class given is functional, organism-based. In a few lines:
as §1

Experiment [17] has the same target. The experiment is described as follows: Compound was tested for the inhibition of 5-HT-induced bradycardia after intravenous administration of 30 ug/kg dose in urethane-anesthetized rats. In kind it is functional, organism-based. In a few lines:
as §1

Experiment [18] has the same target. Briefly: 5-hydroxytryptamine 3 receptor antagonistic activity was measured by the inhibition of 5-HT-induced bradycardia after iv administration of 1000 ug/kg dose in urethane-anesthetized rats. The class given is functional, organism-based. Summed up:
as §1

For experiment [19] the target is unchanged. Briefly: 5-hydroxytryptamine 3 receptor antagonistic activity as inhibition of 5-HT-induced bradycardia after iv administration of 100 ug/kg dose in urethane-anesthetized rats. In kind it is functional, organism-based. In a few lines: as §1
For experiment [20] the target is unchanged. Briefly: Compound was tested for the inhibition of 5-HT-induced bradycardia after peroral administration of 100 ug/kg dose in urethane-anesthetized rats. The class given is functional, organism-based. Summed up:
as §4

Experiment [21] shares this target. The experiment is described as follows: Compound was tested for the inhibition of 5-HT-induced bradycardia after peroral administration of 1000 ug/kg dose in urethane-anesthetized rats. The class given is functional, organism-based. Summed up: as §4
Experiment [22] has the same target. Briefly: Compound was tested for the inhibition of 5-HT-induced bradycardia after peroral administration of 0.3 mg/kg at 0.5 hours in urethane-anesthetized rats. In kind it is functional, organism-based. Also on record: dose 0.3 mg/kg. The settings on record: at 0.3 mg/kg. In a few lines:
(§5)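 Duration study. Antagonist or vehicle is given by oral gavage to conscious rats. Rats are then urethane-anesthetized, surgically prepared and challenged with 5HT 0.03 mg/kg iv at the stated time after dosing. Peak inhibition of bradycardia is measured against vehicle-treated controls. Means ± SEM, groups of 3–11 rats.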

Experiment [23] has the same target. Briefly: Compound was tested for the inhibition of 5-HT-induced bradycardia after peroral administration of 0.3 mg/kg at 1 hour in urethane-anesthetized rats. Also on record: dose 0.3 mg/kg. In kind it is functional, organism-based. The conditions noted are these: at 0.3 mg/kg. Summed up: as §5
For experiment [24] the target is unchanged. Briefly: Compound was tested for the inhibition of 5-HT-induced bradycardia after peroral administration of 0.3 mg/kg at 3 hours in urethane-anesthetized rats. In kind it is functional, organism-based. Also on record: dose 0.3 mg/kg. The conditions noted are these: at 0.3 mg/kg. In a few lines:
as §5

Experiment [25] shares this target. Briefly: Compound was tested for the inhibition of 5-HT-induced bradycardia after peroral administration of 0.3 mg/kg at 6 hours in urethane-anesthetized rats. In kind it is functional, organism-based. Set-up: dose 0.3 mg/kg. The settings on record: at 0.3 mg/kg. Summed up: as §5
The target is the same in experiment [26]. Briefly: 5-HT3 receptor antagonistic activity was measured by the inhibition of 5-HT-induced bradycardia after iv administration of 1000 ug/kg dose in urethane-anesthetized rats. In kind it is functional, organism-based. In a few lines: as §1

In the case of `CN1[C@@H]2CC[C@H]1C[C@H](OC(=O)c1ccccc1)C2`, the inhibition in [1] turned out to be 88.1%.
Take `CN1[C@@H]2CC[C@H]1C[C@@H](NC(=O)c1cc(Cl)cc3c1OC(C)(C)C3)C2` (stereo in doubt): the inhibition amounted to 84.4% in [2]; 10.8% in experiment [3]; 66.2% in [4]; 77.6% in experiment [5]; 0% in experiment [6]; 61.1% in experiment [7]. For the same compound, the inhibition in [8] was 81.4%; in [9] it was 57.1%; in [10] it was 19.1%; in experiment [11] it was 77.6%; in experiment [13], 86.4%. The ED50 is 0.9 µg/kg in [12] and 9.2 µg/kg in experiment [15]. This compound also registered a -Log KB in experiment [14] of 8.78.
As for `CN1C2CCC1CC(NC(=O)c1cccc3c1OC(C)(C)C3)C2` (stereo not drawn), the results for the inhibition in experiment [16] and in experiment [2] were 47.5% and 13.7%, respectively.
Consider `CC1Cc2cccc(C(=O)OC3CC4CCC(C3)N4C)c2O1` (stereo not drawn), for which the inhibition in experiment [16] was 30.6%.
Still for that read-out and setting: the result for `CN1C2CCC1CC(NC(=O)c1ccc(Cl)c3c1OC(C)(C)C3)C2` (stereo not drawn) reads 1.9%.
`CN1C2CCC1CC(OC(=O)c1ccc3c(c1)oc1ccccc13)C2` (stereo not drawn) came in with an inhibition in experiment [1] of 1.5%.
In experiment [16], `CN1C2CCC1CC(NC(=O)c1cccc3c1CC(C)(C)O3)C2` (stereo not drawn) had an inhibition of 2.1%.
As to `CN1[C@@H]2CC[C@H]1C[C@@H](NC(=O)c1cc(Cl)cc3c1OC(C)(C)C3)C2` (stereo in doubt; 50), the figures for the inhibition in experiment [16] and in experiment [2] were 67.1% and 25.9%, respectively.
Regarding `CC1Oc2c(C(=O)OC3CC4CCC(C3)N4C)cccc2C1C` (stereo in doubt; 26), the inhibition in experiment [16] worked out at 29.9%; in experiment [2] it was 1.8%; in experiment [17] it was 78.7%.
With `CN1C2CCC1CC(OC(=O)c1ccccc1-c1ccccc1)C2` (stereo not drawn), the inhibition in experiment [18] was 47.3%.
For the compound `COc1cc2c(c(C(=O)NC3CC4CCC(C3)N4C)c1)OC(C)C2` (stereo not drawn), in experiment [16], the inhibition came to 28.9%.
Turning to `CN1C2CCC1CC(OC(=O)c1ccccc1Oc1ccccc1)C2` (stereo not drawn), the inhibition in experiment [1] was 54.5%.
`CN1C2CCC1CC(NC(=O)c1ccc3c(c1)CC(C)(C)O3)C2` (stereo not drawn) came in with an inhibition in [16] of 16.7%.
In [18], `CN1C2CCC1CC(OC(=O)c1ccc(OC(F)(F)F)cc1)C2` (stereo not drawn) returned an inhibition of 4.7%.
`CN1[C@@H]2CC[C@H]1C[C@@H](OC(=O)c1c[nH]c3ccccc13)C2`: the inhibition is 70.6% in experiment [19]; 54.2% in experiment [2]; 20.1% in experiment [4]; 39.8% in experiment [20]; 85% in [21]; 0.1% in experiment [9]. For the same compound, the inhibition in experiment [22] was found to be 86.6%; in experiment [23], 77.4%; in experiment [24], 65.2%; in experiment [25], 17.4%. Also, the ED50 worked out at 3.1 µg/kg in experiment [12] and 127 µg/kg in experiment [15].
For the compound `CC1Oc2c(C(=O)OC3CC4CCC(C3)N4C)cccc2C1C` (stereo in doubt; 27), the inhibition stood at 32.7% in experiment [16], 35.6% in experiment [2] and 47.3% in experiment [17].
As for `CN1CCC(OC(=O)c2ccccc2)CC1`, the inhibition in [26] came to 0%.
For the compound `Cc1cc2cccc(C(=O)OC3CC4CCC(C3)N4C)c2o1` (stereo not drawn), in experiment [16], the inhibition stood at 7.3%.
